In ChEMBL document CHEMBL3997791, “Nanomolar-Potency Aminophenyl-1,3,5-triazine Activators of the Cystic Fibrosis Transmembrane Conductance Regulator (CFTR) Chloride Channel for Prosecretory Therapy of Dry Eye Diseases” (J Med Chem, 2017):
The source made the active and inactive calls. The calls are words filed in the database; no cut-off is given here.

Columns and labels:
[1] = Chemical stability in opthalmic vehicle containing 0.3% CMC in Ringer's solution at 100 uM up to 24 hrs at 40 degC by LC-MS analysis; format: physicochemical
In short: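 Compound dissolved at 100 μM in ophthalmic vehicle (0.3% CMC in Ringer's solution), held 24 h at 40 °C; chemical integrity checked by LC/MS.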

[2] = test system: HT-29; test: Increase of iodide influx in human HT-29 cells expressing YFP at 10 uM measured after 10 mins for 2 to 12 sec by fluorescence assay; format: functional, cell-based
In short: (§1)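 HT-29 cells expressing YFP halide sensor, 10 μM compound, for non-TMEM16A calcium-activated chloride channel. Plate reader fluorescence quenching after iodide addition (activation) or iodide plus ATP addition (inhibition); initial rate of iodide influx computed as linear measure of channel function. Representative of two to four experiment sets.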

[3] = organism: Homo sapiens; test: Inhibition of potassium channel in human primary bronchial epithelial cells assessed as effect on short-circuit current at 10 uM after 10 mins by voltage clamp method
In short: (§2)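 Primary human bronchial epithelial cells grown at air-liquid interface, mounted in Ussing chambers in symmetrical HCO3−-buffered solutions (95% O2/5% CO2, 37 °C), with Ag/AgCl electrodes. After 10 min preincubation with 10 µM compound, sequential additions were 20 µM amiloride, 20 µM forskolin, 10 µM CFTRinh-172 and 100 µM ATP. Traces represent two to four experiment sets.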

[4] = biological target: T1, Anoctamin-1 (Homo sapiens) (UniProt Q5XXA6); test: Inhibition of human TMEM16A expressed in FRT cells co-expressing YFP assessed as decrease in iodide influx at 10 uM measured after 10 mins for 2 to 12 sec in presence of ATP by fluorescence assay; format: cell-based
T1 sequence (whole entry): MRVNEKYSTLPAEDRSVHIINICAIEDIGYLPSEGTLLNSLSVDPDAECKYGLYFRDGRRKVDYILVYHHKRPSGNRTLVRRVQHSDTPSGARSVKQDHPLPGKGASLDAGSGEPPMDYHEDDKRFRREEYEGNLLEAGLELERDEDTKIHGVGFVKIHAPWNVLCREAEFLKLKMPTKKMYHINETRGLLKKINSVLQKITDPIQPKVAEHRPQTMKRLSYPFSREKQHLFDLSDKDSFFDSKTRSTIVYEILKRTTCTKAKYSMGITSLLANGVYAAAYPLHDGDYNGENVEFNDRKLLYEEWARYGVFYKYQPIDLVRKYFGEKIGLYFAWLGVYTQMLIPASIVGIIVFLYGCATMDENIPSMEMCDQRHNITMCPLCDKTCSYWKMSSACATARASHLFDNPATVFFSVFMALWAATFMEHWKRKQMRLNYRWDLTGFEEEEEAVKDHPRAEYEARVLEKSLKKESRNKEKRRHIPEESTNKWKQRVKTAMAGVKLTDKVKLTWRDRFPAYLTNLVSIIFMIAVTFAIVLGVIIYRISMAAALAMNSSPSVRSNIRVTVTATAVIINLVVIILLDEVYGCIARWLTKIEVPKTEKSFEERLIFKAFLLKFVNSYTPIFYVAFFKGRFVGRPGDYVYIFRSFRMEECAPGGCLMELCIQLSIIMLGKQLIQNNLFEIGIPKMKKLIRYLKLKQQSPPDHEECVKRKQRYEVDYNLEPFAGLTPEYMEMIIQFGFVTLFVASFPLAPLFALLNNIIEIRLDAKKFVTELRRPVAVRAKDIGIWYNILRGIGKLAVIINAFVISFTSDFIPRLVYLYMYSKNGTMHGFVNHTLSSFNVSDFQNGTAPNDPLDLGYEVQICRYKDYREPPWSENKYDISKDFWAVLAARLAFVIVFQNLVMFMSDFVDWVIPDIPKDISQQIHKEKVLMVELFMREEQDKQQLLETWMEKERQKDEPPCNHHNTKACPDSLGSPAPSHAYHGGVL
In short: (§3)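 FRT cells stably coexpressing TMEM16A and YFP-H148Q; compound at 10 μM. Fluorescence quenching read in plate reader after iodide addition (activation) or iodide plus ATP addition (inhibition); initial rate of iodide influx computed as linear measure of channel function. Representative of two to four experiment sets.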

[5] = test system: HT-29; test: Inhibition of iodide influx in human HT-29 cells expressing YFP at 10 uM measured after 10 mins for 2 to 12 sec in presence of ATP by fluorescence assay; format: functional, cell-based; in short: as §1
[6] = Cytotoxicity against Fischer rat thyroid cells assessed as effect on cell survival up to 10 uM after 8 hrs by alamar blue assay; format: cell-based
In short: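 FRT cells cultured overnight, then incubated 8 h with compound up to 10 μM; 33% DMSO as positive control. Viability read by Alamar Blue; mean ± SEM, n = 8.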

[7] = organism: Homo sapiens; test: Inhibition of sodium/potassium pump in human primary bronchial epithelial cells assessed as effect on short-circuit current at 10 uM after 10 mins by voltage clamp method; in short: as §2
[8] = Metabolic stability in rat hepatic microsomes assessed as parent compound remaining at 5 uM after 15 mins in presence of NADPH by LC-MS analysis; format: ADME, Microsome; settings: liver microsomes, read-out: Stability
In short: (§4)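 Compound at 5 μM incubated at 37 °C with rat liver microsomes (1 mg/mL) in potassium phosphate buffer with 1 mM NADPH; quenched with ice-cold EtOAc, centrifuged, supernatant analysed by LC/MS (C18, water/acetonitrile with 0.1% formic acid gradient, UV 254 nm) for parent remaining; mean ± SEM, n = 3.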

[9] = organism: Homo sapiens; test: Inhibition of calcium-activated chloride channel in human primary bronchial epithelial cells assessed as inhibition of ATP-induced short-circuit current at 10 uM preincubated for 10 mins followed by ATP addition by voltage clamp method; in short: as §2
[10] = Elevation of cytoplasmic calcium level in Fischer rat thyroid cells co-expressing YFP and human CFTR at 10 uM incubated for 5 mins by fluo-4 dye based fluorescence assay; format: ADME; settings: thyroid cell
In short: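 FRT cells in 96-well plates loaded with Fluo-4 NW, pretreated 5 min with 10 μM compound or control; 100 μM ATP added as calcium agonist. Fluorescence followed in plate reader with syringe pumps. Representative of two to four experiment sets.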

[11] = Solubility of the compound in phosphate buffered solution; format: physicochemical
[12] = biological target: T1, Anoctamin-1 (Homo sapiens); test: Activation of human TMEM16A expressed in FRT cells co-expressing YFP assessed as increase in iodide influx at 10 uM measured after 10 mins for 2 to 12 sec by fluorescence assay; format: cell-based; in short: as §3
[13] = organism: Homo sapiens; test: Inhibition of ENaC in human primary bronchial epithelial cells assessed as effect on short-circuit current at 10 uM after 10 mins by voltage clamp method; in short: as §2
[14] = Elevation of forskolin-stimulated cAMP level in Fischer rat thyroid cells co-expressing YFP and human CFTR at 10 uM incubated for 10 mins by immunoassay; format: ADME, cell-based; settings: thyroid cell
In short: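 FRT cells expressing wild-type CFTR in 12-well plates, PBS-washed, incubated 10 min with 10 μM compound without or with 90 nM forskolin; references were forskolin alone (90 nM, 20 μM) and 20 μM forskolin + 100 μM IBMX. Lysates assayed for cAMP by immunoassay; mean ± SEM, n = 4.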

[15] = Metabolic stability in rat hepatic microsomes assessed as parent compound remaining at 5 uM after 60 mins in presence of NADPH by LC-MS analysis; format: ADME, Microsome; settings: liver microsomes, read-out: Stability; in short: as §4

| SMILES | Stability [1] | Activity [2] | inhibition [3] | inhibition [4] | inhibition [5] | Activity [6] | inhibition [7] | remaining at […], 5 µM [8] [%] | inhibition [9] | Activity [10] | solubility [11] [µM] | Activity [12] | inhibition [13] | Activity [14] | remaining at 1 h, 5 µM [15] [%] |
| --- | --- | --- | --- | --- | --- | --- | --- | --- | --- | --- | --- | --- | --- | --- | --- |
| CNc1nc(Nc2ccccc2)nc(OCC(F)(F)C(F)F)n1 | Stable | inactive | inactive | inactive | inactive | Non-Toxic | inactive | < 40 | inactive | Non-Toxic | ≤ 10 | inactive | inactive | Non-Toxic | – |
| CCN(CC)c1nc(Nc2ccc3ncsc3c2)nc(OC(C(F)(F)F)C(F)(F)F)n1 | – | inactive | inactive | inactive | inactive | Non-Toxic | inactive | – | inactive | Non-Toxic | ≤ 10 | inactive | inactive | Non-Toxic | 60 |
